Structures are written as SMILES.

Data set [1] can be described thus: Safety index, ratio of arrhythmogenic concentration to minimum positive inotropic effective concentration causing myocardial contraction in guinea pig left atrial muscles. The class given is toxicity, tissue-based, Cavia porcellus, Muscle tissue. The settings on record: for selectivity ratio: isolated left atrial muscles. The procedure, abridged: (§1)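 Paced guinea pig left atrial or right ventricular strips (1 g tension, 2 Hz) received cumulative drug addition. The lowest concentration raising contraction (PIECmin) and the concentration inducing arrhythmia were both recorded. Safety index was calculated as the ratio of the arrhythmogenic concentration to PIECmin.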

Data set [2] in a line: Cardiotonic activity in guinea pig left atrial muscles assessed as maximum positive inotropic effective concentration causing myocardial contraction relative to basal level. The class given is functional, Cavia porcellus, Muscle tissue. Summed up:
(§2)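 Isolated left atrial or right ventricular strips from adult guinea pigs (300–500 g; pentobarbital 25 mg/kg i.p.; heart retrogradely perfused with Tyrode's, pH not stated). Tissue held at 1 g tension, paced at 2 Hz (2 ms pulses, twice threshold), stabilised about 60 min, then given cumulative drug additions. Maximal inotropic effect taken at the concentration just before arrhythmia onset.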

Data set [3] is described as follows: Cardiotonic activity in guinea pig left atrial muscles assessed as minimum positive inotropic effective concentration causing myocardial contraction. The class given is functional, Cavia porcellus, Muscle tissue. The procedure, abridged:
(§3)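 Guinea pig left atrial or right ventricular strips were perfused with Tyrode's solution, held at 1 g tension and paced at 2 Hz (2 ms, twice threshold). After about 60 min stabilisation, drug was added cumulatively. PIECmin was recorded as the lowest concentration that increased myocardial contraction.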

Data set [4] can be described thus: Cardiotonic activity in guinea pig right ventricular muscles assessed as minimum positive inotropic effective concentration causing myocardial contraction. The class given is functional, Cavia porcellus, Muscle tissue. Summed up: as §3
Data set [5] can be described thus: Safety index, ratio of arrhythmogenic concentration to minimum positive inotropic effective concentration causing myocardial contraction in guinea pig right ventricular muscles. The settings on record: isolated right ventricular muscles. The class given is toxicity, tissue-based, Cavia porcellus, Muscle tissue. Summed up:
as §1

Data set [6] is described as follows: Cardiotonic activity in guinea pig right ventricular muscles assessed as maximum positive inotropic effective concentration causing myocardial contraction relative to basal level. The class given is functional, Cavia porcellus, Muscle tissue. Summed up:
as §2

Take `C[C@]12[C@H](O)C[C@H]3[C@@H](CC[C@]4(O)CCCC[C@]34C=O)[C@@]1(O)CC[C@@H]2C1=CC(=O)OC1` [ANTIARIGENIN]: the selectivity ratio in data set [1] worked out at 20. Also, the results for the Activity in data set [2] and in data set [3] were 121% and 0.05 µM, respectively.
As for `CO[C@H]1[C@@H](O[C@H]2CC[C@]3(C=O)[C@H]4C[C@@H](O)[C@]5(C)[C@@H](C6=CC(=O)OC6)CC[C@]5(O)[C@@H]4CC[C@]3(O)C2)O[C@H](C)[C@@H](O)[C@@H]1O` [TOXICARIOSIDE B], the selectivity ratio in data set [1] came to 10. The figures for the Activity in data set [2] and in data set [3] were 163% and 0.1 µM, respectively.
For `C[C@@H]1O[C@H](O[C@H]2CC[C@@]3(C(=O)O[C@@H]4O[C@H](CO)[C@@H](O)[C@H](O)[C@H]4O)[C@H](CC[C@@H]4[C@@H]3CC[C@]3(C)[C@@H](C5=CC(=O)OC5)CC[C@]43O)C2)[C@H](O)[C@H](O)[C@H]1O` [ANTIAROSIDE F], the selectivity ratio in data set [1] was determined as 6; in data set [5] it was 5.8. The Activity in data set [2] is 140%; in data set [4], 3.17 µM; in data set [6] it was 618%; in data set [3], 1.42 µM.
In the case of `C[C@@H]1O[C@H](O[C@H]2CC[C@]3(C(=O)O)[C@H]4C[C@@H](O)[C@]5(C)[C@@H](C6=CC(=O)OC6)CC[C@]5(O)[C@@H]4CC[C@]3(O)C2)[C@H](O)[C@H](O)[C@H]1O` [ANTIAROSIDE G], the values for the selectivity ratio in data set [1] and in data set [5] were 13 and 20.7, respectively. The Activity in data set [2] amounted to 419%; in data set [4] it was 3.67 µM; in data set [6], 221%; in data set [3], 3.75 µM.
Turning to `C[C@]12CC[C@H]3[C@@H](CC[C@]4(O)C[C@@H](O)CC[C@]34C=O)[C@@]1(O)CC[C@@H]2C1=CC(=O)OC1` [STROPHANTHIDIN], the selectivity ratio in data set [1] was found to be 9; in data set [5] it was 8.7. Moreover, the Activity was 165% in data set [2], 4.8 µM in data set [4], 240% in data set [6] and 1 µM in data set [3].
Consider `C[C@H]1O[C@@H](O[C@H]2CC[C@]3(C=O)[C@H]4CC[C@]5(C)[C@@H](C6=CC(=O)OC6)CC[C@]5(O)[C@@H]4CC[C@]3(O)C2)[C@H](O)[C@H](O)[C@H]1O` [DESGLUCOCHEIROTOXIN], for which the selectivity ratio was 50 in data set [1] and 10 in data set [5]. Besides, the Activity in data set [2] is 300%; in data set [4], 0.5 µM; in data set [6] it was 300%; in data set [3], 0.05 µM.
With `CO[C@H]1[C@@H](O[C@H]2CC[C@]3(C=O)[C@H]4CC[C@]5(C)[C@@H](C6=CC(=O)OC6)CC[C@]5(O)[C@@H]4CC[C@]3(O)C2)O[C@H](C)[C@@H](O)[C@H]1O` (stereo in doubt; 18) [STROPHATHOJAVOSIDE], in data set [1], the Ratio was 10. Besides, the Activity in data set [2] turned out to be 567%; in data set [4] it was 1 µM; in data set [6], 200%; in data set [3], 0.25 µM. The selectivity ratio in data set [5] was 5.
For `C[C@H]1O[C@H](O[C@H]2CC[C@]3(C(=O)O)[C@H]4C[C@@H](O)[C@]5(C)[C@@H](C6=CC(=O)OC6)CC[C@]5(O)[C@@H]4CC[C@]3(O)C2)[C@H](O)[C@H](O)[C@H]1O` [ANTIAROSIDE H], the selectivity ratio was 7.5 in data set [1] and 9.7 in data set [5]. Besides, the Activity in data set [2] came out at 144%; in data set [4], 8.33 µM; in data set [6] it was 260%; in data set [3], 7.5 µM.
On to `C[C@@H]1O[C@@H](O[C@H]2CC[C@]3(C=O)[C@H]4CC[C@]5(C)[C@@H](C6=CC(=O)OC6)CC[C@]5(O)[C@@H]4CC[C@]3(O)C2)[C@H](O)[C@H](O)[C@H]1O[C@@H]1O[C@H](CO)[C@@H](O)[C@H](O)[C@H]1O` [CONVALLOSIDE], for which the selectivity ratio in data set [1] worked out at 20; in data set [5], 9. Moreover, the Activity in data set [2] came out at 443%; in data set [4], 1 µM; in data set [6], 292%; in data set [3], 0.25 µM.
For `C[C@]12CC[C@H]3[C@@H](CC[C@]4(O)C[C@@H](O)CC[C@]34CO)[C@@]1(O)CC[C@@H]2C1=CC(=O)OC1` [STROPHANTHIDOL], the selectivity ratio came out at 6.3 in data set [1] and 65 in data set [5]. For the same molecule, the Activity in data set [2] was 205%; in data set [4] it was 0.3 µM; in data set [6] it was 408%; in data set [3], 1.25 µM.
For `C[C@@H]1O[C@@H](O[C@H]2CC[C@]3(C=O)[C@H]4CC[C@]5(C)[C@@H](C6=CC(=O)OC6)CC[C@]5(O)[C@@H]4CC[C@]3(O)C2)[C@H](O)[C@H](O)[C@H]1O` [CONVALLATOXIN], the selectivity ratio is 10 in data set [1] and 8 in data set [5]. Besides, the Activity in data set [2] was 467%; in data set [4], 0.125 µM; in data set [6], 300%; in data set [3], 0.1 µM.
Regarding `C[C@@H]1O[C@@H](O[C@H]2CC[C@@]3(CO)[C@H](CC[C@@H]4[C@@H]3CC[C@]3(C)[C@@H](C5=CC(=O)OC5)CC[C@]43O)C2)[C@H](O)[C@H](O)[C@H]1O[C@@H]1O[C@H](CO)[C@@H](O)[C@H](O)[C@H]1O` [ANTIAROSIDE B], the selectivity ratio in data set [1] worked out at 5; in data set [5], 100. Further, the Activity in data set [2] turned out to be 373%; in data set [4], 0.075 µM; in data set [6], 382%; in data set [3], 0.38 µM.
As to `C[C@@H]1O[C@H](O[C@@H]2CC[C@]3(C=O)[C@H]4CC[C@]5(C)[C@@H](C6=CC(=O)OC6)CC[C@]5(O)[C@@H]4CC[C@]3(O)C2)[C@H](O)[C@H](O)[C@H]1O` [ANTIAROSIDE C], the results for the selectivity ratio in data set [1] and in data set [5] were 15 and 9.7, respectively. Besides, the Activity in data set [2] was 208%; in data set [4], 4 µM; in data set [6], 229%; in data set [3], 2.75 µM.
As for `C[C@H]1O[C@H](O[C@H]2CC[C@]3(C=O)[C@H]4C[C@@H](O)[C@]5(C)[C@@H](C6=CC(=O)OC6)CC[C@]5(O)[C@@H]4CC[C@]3(O)C2)[C@H](O)[C@H](O)[C@@H]1O` [ANTIALLOSIDE], the selectivity ratio in data set [1] is 80. Also, the Activity was found to be 350% in data set [2] and 0.25 µM in data set [3].
Turning to `C[C@]12CC[C@H](O)C[C@@]1(O)CC[C@@H]1[C@@H]2CC[C@]2(C)[C@@H]([C@]3(O)COC(=O)C3)CC[C@]12O` [ANTIAROTOXININ A], in data set [1], the selectivity ratio is 1000. The values for the Activity in data set [2] and in data set [3] were 367% and 0.1 µM, respectively.

(Values after ChEMBL document CHEMBL1177741, “Cardiac glycosides from Antiaris toxicaria with potent cardiotonic activity” (J Nat Prod, 2010).)
